# High-throughput results deposited in PubChem by NMMLSC.
# A selection: hits, their analogues and other compounds. The true share with any hit is near 2.3%.
# MEKK3 PB1 HTS – modulators of MEKK3-MEK5 PB1 binding, primary screen, biochemical, wildtype MEKK3, multiplex bead flow cytometry, Alexa488-MEK5; Mitogen-activated protein kinase kinase kinase 3 (Homo sapiens), Q99759; bead-based flow cytometry, Alexa488-MEK5 binding to MEKK3; actives lie on both sides; 0 = blocked by unlabeled MEK5, 100 = vehicle; binding response (% of control), % at 10 µM; actives 1.4% (n = 290,000);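 active means binding response more than 3 SD above or below the average of its plate-row segment, actives on both sides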;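 further: Alexa488 bead fluorescence after subtracting the streptavidin-only scavenger bead signal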
# MEKK2mut PB1 HTS – MEK5 binding signal on mutant MEKK2 PB1, primary screen, biochemical, multiplex bead flow cytometry, Alexa488-MEK5. Alexa488-MEK5 binding to MEKK2 mutant. percent response, % at 10 µM. actives 0.35% (n = 290,000). AID 1530, 2009; in the data active means percent response above about 24%, passing the limit was not always enough
# ABCB1 inh – ABCB1 efflux pump inhibitors, primary screen, cell-based, multiplex, flow cytometry, ABCG2 counter-screen; ATP-dependent translocase ABCB1 (Homo sapiens), P08183; CCRF-Adr cells, JC-1 efflux; inhibition, % at 6.6 µM; actives 0.067% (n = 190,000); AID 1326, 2008; in the data active means inhibition above about 40%;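 further: 0% = vehicle and 100% = reference inhibitor; higher value means more JC-1 retained so stronger ABCB1 efflux block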
# MEKK2 WT-MEK5 – modulators of MEK5 binding to wildtype MEKK2, primary screen, biochemical, multiplex bead flow cytometry, Alexa488-MEK5; Mitogen-activated protein kinase kinase kinase 2 (Homo sapiens), Q9Y2U5; Alexa488-MEK5 binding to MEKK2 WT; actives lie on both sides; binding response (% of control), % at 10 µM; actives 1.1% (n = 290,000); in the data active means binding response below about 67% or above about 130%
# ABCG2 block – ABCG2 efflux pump inhibitors, primary screen, multiplex with ABCB1, IgMXP3 cells, flow cytometry | Broad substrate specificity ATP-binding cassette transporter ABCG2 (Homo sapiens), Q9UNQ0 | JC-1 efflux | inhibition, % at 6.6 µM | actives 0.1% (n = 190,000);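 active means inhibition above 80%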;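 further: 0% = DMSO and 100% = nicardipine control wells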
# Target sequence (Q9UNQ0 whole entry, looked up): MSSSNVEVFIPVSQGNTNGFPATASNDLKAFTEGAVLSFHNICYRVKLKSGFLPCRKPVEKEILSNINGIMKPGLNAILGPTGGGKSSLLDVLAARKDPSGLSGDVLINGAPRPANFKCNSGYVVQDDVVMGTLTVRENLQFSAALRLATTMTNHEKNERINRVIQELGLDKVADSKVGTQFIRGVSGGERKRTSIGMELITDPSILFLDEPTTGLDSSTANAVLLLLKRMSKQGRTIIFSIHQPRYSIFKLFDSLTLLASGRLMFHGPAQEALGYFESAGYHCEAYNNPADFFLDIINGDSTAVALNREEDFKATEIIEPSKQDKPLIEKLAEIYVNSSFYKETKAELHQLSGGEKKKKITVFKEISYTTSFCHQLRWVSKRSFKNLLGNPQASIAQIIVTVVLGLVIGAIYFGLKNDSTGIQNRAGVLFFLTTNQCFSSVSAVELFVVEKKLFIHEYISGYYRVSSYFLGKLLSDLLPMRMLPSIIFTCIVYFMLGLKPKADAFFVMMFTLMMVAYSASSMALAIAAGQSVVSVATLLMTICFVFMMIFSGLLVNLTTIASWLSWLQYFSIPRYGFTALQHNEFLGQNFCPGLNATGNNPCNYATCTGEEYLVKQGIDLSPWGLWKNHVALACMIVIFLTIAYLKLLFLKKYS
#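 Measure – % inhibition of efflux relative to nicardipine and DMSO · Test system – ABCG2 IgMXP3 and barcoded ABCB1 CCRF-Adr cell mix · Control set – nicardipine as high control, DMSO as low control · Compound – one concentration, 6.6 µM final · Signal – flow cytometry of retained JC-1 fluorescence · Timing – 10 min exposure at 25 °C with rotation, no wash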
# MEKK2wt confirm – modulators of MEK5 binding to wildtype MEKK2, confirmation, biochemical, single concentration, multiplex bead flow cytometry; shares compounds with MEKK3 PB1 HTS; Alexa488-MEK5 binding to MEKK2 WT; actives lie on both sides; binding response (% of control), % at 10 µM; actives 2.4% (n = 5,900); AID 1892, 2009; in the data active means binding response below about 16% or above about 210%; inactive means in between
# MEKK2mut confirm – mutant MEKK2 PB1-MEK5 binding signal retest – biochemical, single concentration, multiplex bead flow cytometry, confirmation | shares compounds with MEKK3 PB1 HTS | percent response, % at 10 µM | actives 2% (n = 5,900) | Alexa488-MEK5 binding to MEKK2 mutant | AID 1893, 2009; in the data active means percent response mostly above about 71%, no sharp cut-off; inactive means mostly below about 38%;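 further: higher means compound restores mutant binding toward wildtype level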
# MEKK3-MEK5 inh – MEKK3 wild-type PB1 binding to MEK5, inhibitors, confirmation, biochemical, bead multiplex flow cytometry, single concentration, wildtype; Alexa488-MEK5 binding to MEKK3; stronger effect = lower value; shares compounds with MEKK3 PB1 HTS; binding response (% of control), % at 10 µM; actives 1.8% (n = 5,900);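 active means binding response below 72% of control, or above a set upper limit, though filed actives all read lower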;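 further: 100% = DMSO only wells and 0% = binding blocked by excess unlabeled MEK5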
# The depositor's hits bear a star; . = not tested or not shown; [ ] = dose if it differs, or a comment.
SMILES,MEKK3 PB1 HTS,MEKK2mut PB1 HTS,ABCB1 inh,MEKK2 WT-MEK5,ABCG2 block,MEKK2wt confirm,MEKK2mut confirm,MEKK3-MEK5 inh
O=C(NC(c1cccnc1)C(F)(F)F)c1cc(COc2ccc3c(c2)CCCC3)on1 (configuration not stated),101,1,.,99,.,.,.,.
COc1ccc(/C=N/NC(=S)Nc2cccc(C(=O)O)c2)cc1,105,-2,0,104,-1,.,.,.
CSCC[C@H](NC(=O)OC(C)(C)C)C(=O)N1CCC(C(=O)NCC(=O)Nc2ccc(C)cc2)CC1,101,8,.,104,.,.,.,.
O=C(Nc1nnc(-c2ccc3c(c2)CCCC3)o1)c1ccc(Cl)cc1Cl,103,1,-3,104,-3,.,.,.
CCOC(=O)C(NC(=O)Nc1ccc(Cl)cn1)(Oc1ccc(F)cc1)C(F)(F)F (configuration not stated),152*,3,0,103,0,107,11,105
O=C(Nc1ccc(Br)cc1)C1CCN(C(=O)c2ccc(F)cc2)CC1,150*,2,0,105,2,98,-11,96
Cc1ccc(N2CC(C(=O)N/N=C/c3sccc3C)CC2=O)cc1 (configuration not stated),135*,0,2,104,5,93,-2,100
Cc1cc(C)c(C#N)c(Cl)n1,149*,0,1,107,17,105,1,103
CCNC(=O)CSc1nnc(C2CC2)n1-c1ccccc1,106,8,0,101,2,.,.,.
Cn1c(CN2CCN(C(=O)c3ccc(F)cc3)CC2)nc2cc([N+](=O)[O-])ccc21,147*,1,1,106,12,100,0,101
C(=C\c1nc(N2CCCCCC2)c2ccccc2n1)/c1ccccc1,100,17,2,144*,8,154,19,108
Cc1csc(N2CCN(c3cc4nc(-c5ccncc5)[nH]c4cc3Cl)CC2)n1,99,1,.,95,.,.,.,.
Cc1nnsc1C(=O)NNS(=O)(=O)c1ccccc1,102,8,0,104,2,.,.,.
CC1(c2nnc(-c3cccc(Cl)c3)o2)CC(c2cccc([N+](=O)[O-])c2)=NO1 (configuration not stated),100,-5,.,89,.,.,.,.
CCc1ccc(Nc2n[n+](-c3ccccc3)c(-c3ccc(OC)c(Br)c3)s2)cc1,109,41*,.,207*,.,206,73*,113
Cc1[nH]c2ccccc2c1C(=O)COc1ccccc1,142*,1,1,118,2,102,3,101
O=S(=O)(Nc1ccc(-c2nnc(SCc3ccc(Cl)cc3)o2)cc1)c1ccccc1,131*,3,0,115,-1,94,-2,102
COc1cccc2sc(N(CCCN(C)C)C(=O)COc3ccc(Cl)cc3)nc12,105,9,1,168*,3,151,35,103
COc1ccccc1-n1c([S-])c(C(=O)Nc2ccccc2C(F)(F)F)[n+]2ccc(C(=O)NCCO)cc12,99,-14,1,68,2,.,.,.
CCN1CCN(Cc2ccc(NC(=O)c3ccc(C)c(NC(=O)c4nccn4C)c3)cc2C(F)(F)F)CC1,94,3,.,104,.,.,.,.
O=C(N=Nc1c(O)[nH]c2ccc(Br)cc12)c1cc(-c2cccs2)nc2ccccc12,101,0,0,98,3,.,.,.
C/C(=N\Nc1nccnc1Cl)c1ccc(O)c(C)c1,105,1,.,102,.,.,.,.
Cc1ccc(S(=O)(=O)NNc2nnc(C)c(=O)[nH]2)cc1,135*,5,0,129,1,101,-6,99
O=C(C(=O)N1CCN(c2cccc(Cl)c2)CC1)c1cn(CC(=O)N2CCOCC2)c2ccccc12,98,2,.,104,.,.,.,.
COc1ccc2nc(N(CCN(C)C)C(=O)c3ccc(C(=O)c4ccccc4)cc3)sc2c1,108,24*,.,146*,.,148,18,102
SMILES,MEKK3 PB1 HTS,MEKK2mut PB1 HTS,ABCB1 inh,MEKK2 WT-MEK5,ABCG2 block,MEKK2wt confirm,MEKK2mut confirm,MEKK3-MEK5 inh
COCCCNCCOCCSc1ccc(Cl)cc1,91,-2,1,93,1,.,.,.
CC(=O)c1cccc(NC(=S)N2CCN(S(=O)(=O)c3ccccc3)CC2)c1,98,-2,.,99,.,.,.,.
CCCCCCn1c(N2CCC(C(N)=O)CC2)nc2c1c(=O)n(C)c(=O)n2C,2.0*[inhibitor],-21,0,2.0*[inhibitor],3,102,4,101
CC(=O)Nc1ccc(SCc2csc(C)n2)cc1,100,3,.,80,.,.,.,.
Cc1ccnc(NC(=O)c2cccc(OC(F)F)c2)n1,105,-2,.,101,.,.,.,.
O=C(CCNC(=O)c1ccccc1)Nc1ccc(F)c(Cl)c1,138*,1,0,108,0,103,5,102
Cc1nc2c(-c3ccccc3)c(C)nn2c(C)c1CCC(=O)NCc1ccco1,106,14,0,107,8,.,.,.
CS(=O)(=O)N1N=C(c2ccccc2)CC1c1ccc2c(c1)OCO2 (configuration not stated),20*[inhibitor],.,0,.,0,67,-22,68*
CCN1CCN(CCCN(Cc2ccco2)C(=S)Nc2ccc(Cl)cc2)CC1,101,0,2,104,3,.,.,.
CCS(=O)(=O)c1ccc(O)c(NC(=O)COc2ccc(OC)cc2)c1,90,-2,0,96,8,.,.,.
COc1ccc(NC(=S)N/N=C2\CC(C)(C)Oc3ccc(OC)cc32)cc1,130*,1,0,110,7,99,-1,104
